Drawing on ChEMBL document CHEMBL3217420, “Design, synthesis and initial biological evaluation of a novel pladienolide analog scaffold” (Medchemcomm, 2011), this text covers IC50 and Activity for five compounds.

Active and inactive are the calls of the source. The rule behind the calls is not given here.

Type in all cases: functional, cell-based
The test system of assay [1] is SK-MEL-2. The assay can be described thus: Cytotoxicity in human SK-MEL-2 cells assessed as growth inhibition after 72 hrs by XTT assay. As to conditions: SK-MEL-2, 72 h. Put shortly:
(§1)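 XTT assay after 72 h continuous compound exposure. IC50 is the concentration that inhibits growth to 50% of the DMSO vehicle-treated control. It was calculated by sigmoidal fitting of dose-response curves. Values are mean ± standard error of 3 independent experiments.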
A general note: Tetrazolium assays rely on reduction of a dye to a coloured formazan, in cell work by metabolically active cells.

A short description of assay [2]: Cytotoxicity in human JeKo1 cells assessed as growth inhibition after 72 hrs by XTT assay. The settings on record: JeKo-1, 72 h. A digest of the protocol:
as §1

Assay [3] relates to MOLT-4. The assay can be described thus: Cytotoxicity in human MOLT4 cells assessed as growth inhibition after 72 hrs by XTT assay. The settings on record: MOLT-4, 72 h. Put shortly:
as §1

The test system of assay [4] is PC-3. The assay can be described thus: Cytotoxicity in human PC3 cells assessed as growth inhibition after 72 hrs by XTT assay. The settings on record: PC-3, 72 h. A digest of the protocol:
as §1

Assay [5] relates to MCF7. Put plainly: Cytotoxicity in human MCF7 cells assessed as growth inhibition after 72 hrs by XTT assay. The settings on record: MCF7, 72 h. Put shortly:
as §1

In assay [6] the test system is NCI-H226. Put plainly: Cytotoxicity in human NCI-H226 cells assessed as growth inhibition after 72 hrs by XTT assay. As to conditions: NCI-H226, 72 h. A digest of the protocol:
as §1

Assay [7] deals with SK-MEL-2. Put plainly: Modulation of MDM2 mRNA splicing in human SK-MEL-2 cells assessed as increase in properly spliced MDM2 mRNA at 10 to 25 uM after 6 hrs by blotting assay. A digest of the protocol: (§2)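 SK-MEL-2 melanoma cells were exposed to DMSO vehicle or to the designated compound concentrations for 6 hours. MDM2 mRNA was then examined for the properly spliced form and for alternatively spliced variant forms.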

The subject of assay [8] is SK-MEL-2. The assay can be described thus: Modulation of MDM2 mRNA splicing in human SK-MEL-2 cells assessed as formation of two spliced MDM2 mRNA variants at 100 uM after 6 hrs by blotting assay. Put shortly:
as §2

In assay [9] the test system is SK-MEL-2. The assay can be described thus: Modulation of MDM2 mRNA splicing in human SK-MEL-2 cells assessed as increase in properly spliced MDM2 mRNA at 1 uM after 6 hrs by blotting assay. A digest of the protocol: as §2
In assay [10] the test system is SK-MEL-2. The assay can be described thus: Modulation of MDM2 mRNA splicing in human SK-MEL-2 cells assessed as formation of two spliced MDM2 mRNA variants at 10 uM after 6 hrs by blotting assay. Put shortly: as §2
Assay [11] deals with SK-MEL-2. The assay can be described thus: Modulation of MDM2 mRNA splicing in human SK-MEL-2 cells assessed as formation of two spliced MDM2 mRNA variants at 10 to 100 uM after 6 hrs by blotting assay. A digest of the protocol:
as §2

Assay [12] has as its system SK-MEL-2. The assay can be described thus: Modulation of MDM2 mRNA splicing in human SK-MEL-2 cells assessed as increase in properly spliced MDM2 mRNA at 10 to 100 uM after 6 hrs by blotting assay. A digest of the protocol:
as §2

In the case of `CC(=O)O[C@@H](C)/C=C\C(=O)N[C@H]1CC[C@@H](C/C=C(C)/C=C/[C@H]2OC(C)(C)C[C@@]3(CO3)[C@@H]2O)CC1`, the concentration for half-maximal inhibition (IC50) in [1] was 0.39 µM; in assay [2], 0.11 µM; in assay [3], 0.18 µM; in [4], 2.02 µM; in [5] it was 0.72 µM; in assay [6] it was greater than 10 µM.

For `CC(=O)O[C@H]1/C=C/C[C@@H](/C(C)=C/C=C/CC[C@H]2O[C@@H]2C[C@H](C)O)OC(=O)CCCC[C@@]1(C)O` (mixture of isomers), the IC50 in assay [1], in assay [2] and in assay [4] was greater than 20 µM throughout.

As to `CC(=O)O[C@H]1/C=C/C[C@@H](/C(C)=C/C=C/CC[C@H]2O[C@@H]2C[C@H](C)O[Si](C)(C)C(C)(C)C)OC(=O)CCCC[C@@]1(C)O`, the outcome in [7] and in assay [8] was Active. For the same compound, the concentration for half-maximal inhibition (IC50) in assay [1] was 10.7 µM; in assay [2], 11.6 µM; in assay [3] it was 15.5 µM; in assay [4], 18 µM; in assay [5] it was 19.2 µM; in assay [6], greater than 20 µM.

With `CC(/C=C/[C@H]1OC(C)(C)C[C@@]2(CO2)[C@@H]1O)=C\C[C@H]1OC[C@@H](NC(=O)/C=C\[C@H](C)OC(=O)C(C)C)CO1`, the outcome in [9] and in [10] was Active. Also, the IC50 was 0.7 µM in assay [1]; 0.29 µM in assay [2]; 0.66 µM in assay [3]; 4.16 µM in assay [4]; 1.69 µM in assay [5]; greater than 10 µM in assay [6].

`COc1ccc(COC/C=C(\C)[C@@H]2C/C=C/[C@H](OC(C)=O)[C@](C)(O)CCCCC(=O)O2)cc1`: in [11], the result was inactive. Further, the half-maximal inhibitory concentration (IC50) in [1] is greater than 20 µM. For the same compound, the result in assay [12] was Active.

Usually IC50 stands for the concentration at which inhibition is half-maximal.
